What was measured:
[1] = biological target: T1, Glutamate receptor ionotropic, NMDA 2B (Rattus norvegicus, UniProt Q00960); experiment: Antagonist activity at NR2B NMDA receptor in Wistar rat neocortical cells assessed as inhibition of NMDA-evoked elevation of intracellular calcium concentration; type: functional, cell-based
Summary of the method: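 Rat primary neocortical cultures (trypsinised cortex, poly-D-lysine coated wells, glial proliferation stopped with […], serum-free N2 medium) used after 3-10 days in vitro. Compound added (<0.1% DMSO), 5 min baseline, then 40 µM NMDA and 5 min fluorescence recording.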

[2] = biological target: T1, Glutamate receptor ionotropic, NMDA 2B; experiment: Displacement of [3H]Ro 25,6981 from NR2B NMDA receptor in rat forebrain
Summary of the method: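 Rat forebrain membranes were washed and suspended in 5 mM TRIS-HCl, pH 7.4, at 1 mg protein/mL. They were incubated 2 h at room temperature with 4 nM [3H]Ro-25,6981 and at least seven compound concentrations. Nonspecific binding was defined with 10 µM Ro-25,6981. Bound and free ligand were separated by GF/B filtration, and filters were counted by liquid scintillation. Results were expressed as % inhibition of specific binding.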

Mus musculus [3] = experiment: Inhibition of formalin induced nociception in ip dosed NMRI mouse by measuring pain-related licking behavior in late phase; type: functional
Summary of the method: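 Mouse formalin test: 20 µL 1% formalin in 0.9% saline injected s.c. into the dorsal right hindpaw. Compound given i.p. Pain-related licking scored at the peak of the second (persistent, 10-60 min) phase. ED50 reported.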

Mus musculus [4] = experiment: Inhibition of formalin induced nociception in orally dosed NMRI mouse by measuring pain-related licking behavior in late phase; type: functional; conditions: po
Summary of the method: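 Mice fasted 14-16 h with free 20% glucose. Compound or vehicle (5% Tween 80) given orally 15 min before s.c. injection of 20 µL 1% formalin in 0.9% saline into the dorsal right hindpaw. Licking measured at the peak of the second phase (10-60 min). ED50 reported.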

T1 sequence (Q00960 whole entry): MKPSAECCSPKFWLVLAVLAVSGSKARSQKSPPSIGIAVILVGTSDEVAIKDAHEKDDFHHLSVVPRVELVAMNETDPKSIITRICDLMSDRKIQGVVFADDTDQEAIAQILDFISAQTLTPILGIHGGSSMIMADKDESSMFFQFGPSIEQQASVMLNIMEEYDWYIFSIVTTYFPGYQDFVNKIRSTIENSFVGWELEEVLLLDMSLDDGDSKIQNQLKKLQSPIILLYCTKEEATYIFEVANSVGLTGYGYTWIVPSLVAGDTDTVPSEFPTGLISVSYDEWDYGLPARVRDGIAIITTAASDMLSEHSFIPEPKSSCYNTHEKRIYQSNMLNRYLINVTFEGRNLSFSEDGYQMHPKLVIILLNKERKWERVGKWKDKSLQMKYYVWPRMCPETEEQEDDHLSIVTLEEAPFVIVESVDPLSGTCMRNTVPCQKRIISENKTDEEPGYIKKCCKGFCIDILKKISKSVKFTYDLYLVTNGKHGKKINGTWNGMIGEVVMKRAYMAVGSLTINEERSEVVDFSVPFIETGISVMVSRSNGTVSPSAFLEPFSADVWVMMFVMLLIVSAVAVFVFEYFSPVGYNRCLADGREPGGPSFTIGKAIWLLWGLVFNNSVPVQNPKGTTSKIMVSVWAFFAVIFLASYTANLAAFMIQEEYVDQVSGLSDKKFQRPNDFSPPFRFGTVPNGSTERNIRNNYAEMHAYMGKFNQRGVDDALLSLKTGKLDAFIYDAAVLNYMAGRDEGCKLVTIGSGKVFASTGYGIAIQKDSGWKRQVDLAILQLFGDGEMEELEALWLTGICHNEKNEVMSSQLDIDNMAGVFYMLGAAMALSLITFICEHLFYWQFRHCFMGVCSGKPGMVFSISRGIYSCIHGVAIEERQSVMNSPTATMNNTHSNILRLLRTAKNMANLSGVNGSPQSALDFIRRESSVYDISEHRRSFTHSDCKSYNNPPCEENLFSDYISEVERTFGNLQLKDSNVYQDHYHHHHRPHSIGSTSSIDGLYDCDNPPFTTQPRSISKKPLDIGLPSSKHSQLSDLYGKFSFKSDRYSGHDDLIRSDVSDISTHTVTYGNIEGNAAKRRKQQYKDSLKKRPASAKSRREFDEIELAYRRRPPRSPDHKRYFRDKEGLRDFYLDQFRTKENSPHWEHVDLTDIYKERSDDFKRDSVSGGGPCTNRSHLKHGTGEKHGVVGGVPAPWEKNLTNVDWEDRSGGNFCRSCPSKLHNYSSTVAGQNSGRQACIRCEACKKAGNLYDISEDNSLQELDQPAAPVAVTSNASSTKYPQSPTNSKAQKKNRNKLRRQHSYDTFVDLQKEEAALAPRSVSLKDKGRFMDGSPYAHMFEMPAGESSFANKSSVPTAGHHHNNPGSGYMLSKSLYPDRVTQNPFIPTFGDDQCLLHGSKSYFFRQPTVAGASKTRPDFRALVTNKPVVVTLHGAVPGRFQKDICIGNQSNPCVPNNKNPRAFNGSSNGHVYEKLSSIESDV

SMILES	IC50 [1] [nM]	IC50 [2] [nM]	ED50 (Mus musculus [3]) [mg/kg]	ED50 (Mus musculus [4]) [mg/kg]
O=C(c1cc2cccc(O)c2[nH]1)N1CCC(Cc2ccccc2)CC1	165	380		
O=C(c1cc2cc(O)ccc2[nH]1)N1CCC(Cc2ccccc2)CC1	25	31		
O=C(c1cc2c(O)cc(O)cc2[nH]1)N1CCC(Cc2ccccc2)CC1	6.5	6		
COc1ccc(CC2CCCCN2C(=O)c2cc3ccc(O)cc3[nH]2)cc1 (configuration not stated)	> 8000			
O=C(c1nc2cc3[nH]c(=O)oc3cc2[nH]1)N1CCC(Cc2ccccc2)CC1	193			
O=C(c1cc2c(ccc3[nH]ncc32)[nH]1)N1CCC(Cc2ccccc2)CC1	20	5		
N=C(c1cc2ccc(O)cc2[nH]1)N1CCC(Cc2ccccc2)CC1	8.5	10		
CS(=O)(=O)Nc1cccc2[nH]c(C(=O)N3CCC(Cc4ccccc4)CC3)cc12		215		
O=C(c1nc2cc(O)ccc2[nH]1)N1CCC(Oc2ccc(F)cc2)CC1	2.9	6		
O=S(=O)(c1cc2ccc(O)cc2[nH]1)N1CCC(Cc2ccccc2)CC1	> 8000			
O=C(c1cc2ccc(O)cc2[nH]1)N1CCC(C(O)c2ccccc2)CC1 (configuration not stated)	111	60		
COc1ccccc1CC1CCN(C(=O)c2cc3ccc(O)cc3[nH]2)CC1	249			
O=C(c1cc2cc(O)ccc2o1)N1CCC(Cc2ccccc2)CC1	1900	> 10000		
Cc1cccc(CC2CCN(C(=O)c3nc4cc(O)ccc4[nH]3)CC2)c1	2.4	5		
COc1cccc(CC2CCN(C(=O)c3nc4cc(O)ccc4[nH]3)CC2)c1	2.5	3		
O=C(c1cc2ccc(O)cc2[nH]1)N1CCC(Cc2cccc(F)c2)CC1	38	31		

SMILES	IC50 [1] [nM]	IC50 [2] [nM]	ED50 (Mus musculus [3]) [mg/kg]	ED50 (Mus musculus [4]) [mg/kg]
O=C(c1cc2ccc(O)cc2[nH]1)N1CCC(Cc2ccccc2)CC1				1.7
O=C(c1cc2ccc(O)cc2[nH]1)N1CCC(c2ccccc2)CC1	> 8000			
O=C(c1cc2ccc(O)cc2[nH]1)N1CCC(CCc2ccccc2)CC1	875	359		
O=C(c1cc2ccc(O)cc2[nH]1)N1CCC(Cc2ccc(F)cc2)CC1	90	12		
Nc1cccc2[nH]c(C(=O)N3CCC(Cc4ccccc4)CC3)cc12	4.3	12		
O=C(c1cc2cc3[nH]c(=O)oc3cc2[nH]1)N1CCC(Cc2ccccc2)CC1		23		
Cc1ccc(CC2CCN(C(=O)c3cc4ccc(O)cc4[nH]3)CC2)cc1	208	28		
COc1ccc(CC2CCN(C(=O)c3cc4ccc(O)cc4[nH]3)CC2)cc1	80	17		
O=C(c1nc2cc(O)ccc2[nH]1)N1CCC(Oc2ccc(Cl)cc2)CC1	1.7	14		
O=C(c1nc2c(O)ccc(O)c2[nH]1)N1CCC(Cc2ccccc2)CC1	3	10		
Nc1ccc2[nH]c(C(=O)N3CCC(Cc4ccccc4)CC3)cc2c1	596			
O=C(c1cc2c(ccc3cn[nH]c32)[nH]1)N1CCC(Cc2ccccc2)CC1	58	64		
O=C(c1cc2ccc(O)cc2[nH]1)N1CCC(OCc2ccccc2)CC1	16	47		
CS(=O)(=O)Nc1ccc2[nH]c(C(=O)N3CCC(Cc4ccccc4)CC3)nc2c1	1.3	3		
O=c1[nH]c2ccc([S+]([O-])CCN3CCC(Cc4ccc(F)cc4)CC3)cc2o1 (configuration not stated) [BESONPRODIL]				2.4
C[C@@H]([C@@H](O)c1ccc(O)cc1)N1CCC(O)(c2ccccc2)CC1 [TRAXOPRODIL]				> 20

More lines, main results first:

IC50 [1] [nM]	IC50 [2] [nM]	SMILES	ED50 (Mus musculus [3]) [mg/kg]	ED50 (Mus musculus [4]) [mg/kg]
31	106	O=C(c1cc2cc(O)cc(O)c2[nH]1)N1CCC(Cc2ccccc2)CC1		
16	18	O=C(c1cc2c(O)cccc2[nH]1)N1CCC(Cc2ccccc2)CC1		
1.1	3	Cc1ccc(OC2CCN(C(=O)c3nc4cc(O)ccc4[nH]3)CC2)cc1		
1160		Oc1ccc2cc(CN3CCC(Cc4ccccc4)CC3)[nH]c2c1		
	> 10000	O=C(c1cc2ccc(O)cc2o1)N1CCC(Cc2ccccc2)CC1		
627		Nc1ccc2cc(C(=O)N3CCC(Cc4ccccc4)CC3)[nH]c2c1		
744		O=C(c1ccccc1)C1CCN(C(=O)c2cc3ccc(O)cc3[nH]2)CC1		
30	9	CS(=O)(=O)Nc1ccc2cc(C(=O)N3CCC(Cc4ccccc4)CC3)[nH]c2c1		
631	1540	CS(=O)(=O)Nc1ccc2[nH]c(C(=O)N3CCC(Cc4ccccc4)CC3)cc2c1		
159		C[C@@H](CN1CCC(Cc2ccccc2)CC1)[C@@H](O)c1ccc(O)cc1	5.1	
5770		Cn1c(C(=O)N2CCC(Cc3ccccc3)CC2)cc2ccc(O)cc21		
47	191	O=C(c1cc2c(NCc3ccccc3)cccc2[nH]1)N1CCC(Cc2ccccc2)CC1		
40	143	Nc1ccc2[nH]c(C(=O)N3CCC(Cc4ccccc4)CC3)nc2c1		
5610	> 10000	O=C(c1cc2cc(O)ccc2s1)N1CCC(Cc2ccccc2)CC1		
50	6	O=C(c1cc2c(ccc3[nH]cnc32)[nH]1)N1CCC(Cc2ccccc2)CC1		
2600		O=C(c1nc2ccc(O)cc2s1)N1CCC(Cc2ccccc2)CC1		
107	89	O=C(c1cc2ccc(O)cc2[nH]1)N1CCC(Oc2ccccc2)CC1		
8.6		CS(=O)(=O)Nc1ccc2nc(CN3CCC(Cc4ccccc4)CC3)[nH]c2c1		

Reference: ChEMBL document CHEMBL1142862, “Selective NR1/2B N-methyl-D-aspartate receptor antagonists among indole-2-carboxamides and benzimidazole-2-carboxamides” (J Med Chem, 2007)
